From ChEMBL document CHEMBL4382192, “Discovery of a potent dual ALK and EGFR T790M inhibitor” (Eur J Med Chem, 2017)

Tests used:
[1] = target: Cyclin-dependent kinase 11A (Homo sapiens) (UniProt Q9UQ88); experiment: Binding affinity to wild-type human partial length CDC2L2 (D391 to K730 residues) expressed in bacterial expression system assessed as residual binding level at 1 uM by Kinomescan method relative to control
[2] = target: Mitogen-activated protein kinase kinase kinase 19 (Homo sapiens) (UniProt Q56UN5); experiment: Binding affinity to wild-type human partial length YSK4 (T1019 to H1328 residues) expressed in mammalian expression system assessed as residual binding level at 1 uM by Kinomescan method relative to control
[3] = target: Discoidin domain-containing receptor 2 (Homo sapiens) (UniProt Q16832); experiment: Binding affinity to wild-type human partial length DDR2 (V555 to E855 residues) expressed in mammalian expression system assessed as residual binding level at 1 uM by Kinomescan method relative to control
[4] = target: Homeodomain-interacting protein kinase 1 (Homo sapiens) (UniProt Q86Z02); experiment: Binding affinity to wild-type human partial length HIPK1 (M146 to I555 residues) expressed in mammalian expression system assessed as residual binding level at 1 uM by Kinomescan method relative to control
[5] = target: Dual specificity protein kinase CLK1 (Homo sapiens) (UniProt P49759); experiment: Binding affinity to wild-type human full length CLK1 (M1 to I484 residues) expressed in bacterial expression system assessed as residual binding level at 1 uM by Kinomescan method relative to control
[6] = Drug uptake in mouse lung at 10 mg/kg, po after 2 hrs; assay type: ADME, organism-based; settings: read-out: Drug uptake
[7] = target: Cyclin-dependent kinase 17 (Homo sapiens) (UniProt Q00537); experiment: Binding affinity to wild-type human full length PCTK2 (M1 to F523 residues) expressed in bacterial expression system assessed as residual binding level at 1 uM by Kinomescan method relative to control
Method in brief: (§1)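 Single-point kinome-wide KINOMEscan binding panel, test compound at 1 μM, run by the provider's standard protocol.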

[8] = target: Tyrosine-protein kinase Srms (Homo sapiens) (UniProt Q9H3Y6); experiment: Binding affinity to wild-type human partial length SRMS (L208 to P488 residues) expressed in mammalian expression system assessed as residual binding level at 1 uM by Kinomescan method relative to control
[9] = target: Ribosomal protein S6 kinase alpha-3 (Homo sapiens) (UniProt P51812); experiment: Binding affinity to wild-type human partial length C-terminal RSK2 kinase domain 2 (V402 to S715 residues) expressed in mammalian expression system assessed as residual binding level at 1 uM by Kinomescan method relative to control
[10] = target: Serine/threonine-protein kinase Nek6 (Homo sapiens) (UniProt Q9HC98); experiment: Binding affinity to wild-type human full length NEK6 (M8 to T313 residues) expressed in bacterial expression system assessed as residual binding level at 1 uM by Kinomescan method relative to control; method in brief: as §1
[11] = target: Cyclin-dependent kinase 7 (Homo sapiens) (UniProt P50613); experiment: Binding affinity to wild-type human full length CDK7 (M1 to L344 residues) expressed in mammalian expression system assessed as residual binding level at 1 uM by Kinomescan method relative to control
[12] = target: Serine/threonine-protein kinase LATS1 (Homo sapiens) (UniProt O95835); experiment: Binding affinity to wild-type human partial length LATS1 (Q678 to V1130 residues) expressed in bacterial expression system assessed as residual binding level at 1 uM by Kinomescan method relative to control
[13] = target: Serine/threonine-protein kinase 32B (Homo sapiens) (UniProt Q9NY57); experiment: Binding affinity to wild-type human full length YANK2 (M1 to S414 residues) expressed in bacterial expression system assessed as residual binding level at 1 uM by Kinomescan method relative to control
[14] = target: Serine/threonine-protein kinase pim-3 (Homo sapiens) (UniProt Q86V86); experiment: Binding affinity to wild-type human partial length PIM3 (G16 to A317 residues) expressed in bacterial expression system assessed as residual binding level at 1 uM by Kinomescan method relative to control
[15] = target: Serine/threonine-protein kinase D2 (Homo sapiens) (UniProt Q9BZL6); experiment: Binding affinity to wild-type human partial length PRKD2 (A519 to E838 residues) expressed in bacterial expression system assessed as residual binding level at 1 uM by Kinomescan method relative to control
[16] = target: Serine/threonine-protein kinase 16 (Homo sapiens) (UniProt O75716); experiment: Binding affinity to wild-type human partial length STK16 (G11 to I305 residues) expressed in bacterial expression system assessed as residual binding level at 1 uM by Kinomescan method relative to control
[17] = target: Inhibitor of nuclear factor kappa-B kinase subunit alpha (Homo sapiens) (UniProt O15111); experiment: Binding affinity to wild-type human full length IKK-alpha (M1 to E745 residues) expressed in mammalian expression system assessed as residual binding level at 1 uM by Kinomescan method relative to control; method in brief: as §1
[18] = target: Serine/threonine-protein kinase SBK1 (Homo sapiens) (UniProt Q52WX2); experiment: Binding affinity to wild-type human partial length SBK1 (P23 to P348 residues) expressed in mammalian expression system assessed as residual binding level at 1 uM by Kinomescan method relative to control
[19] = target: Interleukin-1 receptor-associated kinase 3 (Homo sapiens) (UniProt Q9Y616); experiment: Binding affinity to wild-type human partial length IRAK3 (V147 to E596 residues) expressed in bacterial expression system assessed as residual binding level at 1 uM by Kinomescan method relative to control
[20] = test system: Proto-oncogene tyrosine-protein kinase receptor Ret (Homo sapiens), P07949 [V804L]; experiment: Binding affinity to human partial length RET V804L mutant (E713 to D1014 residues) expressed in bacterial expression system assessed as residual binding level at 1 uM by Kinomescan method relative to control
Method in brief: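 Kinome-wide selectivity panel run by the KINOMEscan method, with the test compound at a single concentration of 1 μM. Wild-type and mutant kinases were profiled in the same screen.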

[21] = target: Macrophage colony-stimulating factor 1 receptor (Homo sapiens) (UniProt P07333); experiment: Binding affinity to wild-type human partial length autoinhibited CSF1R (Y538 to S939 residues) expressed in mammalian expression system assessed as residual binding level at 1 uM by Kinomescan method relative to control
[22] = target: Dual specificity mitogen-activated protein kinase kinase 6 (Homo sapiens) (UniProt P52564); experiment: Binding affinity to wild-type human partial length MEK6 (K36 to D334 residues) expressed in bacterial expression system assessed as residual binding level at 1 uM by Kinomescan method relative to control
[23] = target: Hepatocyte growth factor receptor (Homo sapiens) (UniProt P08581); experiment: Binding affinity to wild-type human partial length MET (D1010 to S1367 residues) expressed in bacterial expression system assessed as residual binding level at 1 uM by Kinomescan method relative to control
[24] = target: Mitogen-activated protein kinase 4 (Homo sapiens) (UniProt P31152); experiment: Binding affinity to wild-type human partial length ERK4 (M1 to L365 residues) expressed in bacterial expression system assessed as residual binding level at 1 uM by Kinomescan method relative to control
Mitogen-activated protein kinase 4 (Homo sapiens), sequence (P31152 whole entry, the tested form may be a part): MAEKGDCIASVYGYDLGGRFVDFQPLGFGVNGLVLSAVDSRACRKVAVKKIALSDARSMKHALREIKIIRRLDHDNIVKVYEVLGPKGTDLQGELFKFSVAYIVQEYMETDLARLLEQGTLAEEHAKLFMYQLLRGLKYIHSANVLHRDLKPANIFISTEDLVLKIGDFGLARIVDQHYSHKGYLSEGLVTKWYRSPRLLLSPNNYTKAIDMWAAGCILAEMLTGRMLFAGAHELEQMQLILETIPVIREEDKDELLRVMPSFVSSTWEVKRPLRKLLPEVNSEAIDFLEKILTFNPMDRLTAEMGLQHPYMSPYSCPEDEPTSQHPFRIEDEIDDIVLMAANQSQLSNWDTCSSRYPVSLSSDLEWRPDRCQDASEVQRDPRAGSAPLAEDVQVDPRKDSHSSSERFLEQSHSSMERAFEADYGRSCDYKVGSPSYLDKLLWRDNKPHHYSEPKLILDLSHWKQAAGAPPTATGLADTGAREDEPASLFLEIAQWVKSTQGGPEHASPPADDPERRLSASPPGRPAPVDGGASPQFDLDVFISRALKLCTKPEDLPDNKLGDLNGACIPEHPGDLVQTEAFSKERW

Serine/threonine-protein kinase Nek6 (Homo sapiens), sequence (Q9HC98 whole entry, the tested form may be a part): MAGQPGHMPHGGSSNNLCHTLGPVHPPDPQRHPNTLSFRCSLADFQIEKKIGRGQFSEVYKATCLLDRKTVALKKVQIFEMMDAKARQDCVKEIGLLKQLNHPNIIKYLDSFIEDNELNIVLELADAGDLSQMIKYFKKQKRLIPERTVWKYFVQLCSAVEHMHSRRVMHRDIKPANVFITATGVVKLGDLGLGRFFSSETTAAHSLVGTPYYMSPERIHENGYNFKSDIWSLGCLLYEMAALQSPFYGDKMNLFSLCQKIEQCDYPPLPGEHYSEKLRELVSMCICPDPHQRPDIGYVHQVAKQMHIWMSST
Discoidin domain-containing receptor 2 (Homo sapiens), sequence (Q16832 whole entry, the tested form may be a part): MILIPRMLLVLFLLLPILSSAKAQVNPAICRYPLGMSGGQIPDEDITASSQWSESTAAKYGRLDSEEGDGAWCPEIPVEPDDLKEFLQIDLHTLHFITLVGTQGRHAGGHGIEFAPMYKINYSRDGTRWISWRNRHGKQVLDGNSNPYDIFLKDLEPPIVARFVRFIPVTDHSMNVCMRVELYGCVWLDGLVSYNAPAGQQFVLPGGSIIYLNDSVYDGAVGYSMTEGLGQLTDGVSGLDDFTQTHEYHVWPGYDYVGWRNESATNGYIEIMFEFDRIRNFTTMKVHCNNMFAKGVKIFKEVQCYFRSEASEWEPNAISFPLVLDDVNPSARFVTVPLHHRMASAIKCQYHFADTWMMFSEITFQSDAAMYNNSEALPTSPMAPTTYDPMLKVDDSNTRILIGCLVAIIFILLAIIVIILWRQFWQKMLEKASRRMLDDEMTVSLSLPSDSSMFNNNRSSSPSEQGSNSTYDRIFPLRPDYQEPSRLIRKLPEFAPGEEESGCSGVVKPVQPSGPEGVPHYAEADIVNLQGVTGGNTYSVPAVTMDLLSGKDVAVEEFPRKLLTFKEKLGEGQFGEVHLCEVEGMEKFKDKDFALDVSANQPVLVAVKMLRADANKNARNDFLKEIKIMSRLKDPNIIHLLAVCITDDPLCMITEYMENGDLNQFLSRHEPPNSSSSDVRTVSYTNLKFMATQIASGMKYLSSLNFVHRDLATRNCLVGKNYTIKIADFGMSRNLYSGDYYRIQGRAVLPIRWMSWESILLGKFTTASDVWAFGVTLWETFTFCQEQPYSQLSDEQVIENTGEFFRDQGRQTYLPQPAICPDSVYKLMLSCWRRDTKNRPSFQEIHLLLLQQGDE
Tyrosine-protein kinase Srms (Homo sapiens), sequence (Q9H3Y6 whole entry, the tested form may be a part): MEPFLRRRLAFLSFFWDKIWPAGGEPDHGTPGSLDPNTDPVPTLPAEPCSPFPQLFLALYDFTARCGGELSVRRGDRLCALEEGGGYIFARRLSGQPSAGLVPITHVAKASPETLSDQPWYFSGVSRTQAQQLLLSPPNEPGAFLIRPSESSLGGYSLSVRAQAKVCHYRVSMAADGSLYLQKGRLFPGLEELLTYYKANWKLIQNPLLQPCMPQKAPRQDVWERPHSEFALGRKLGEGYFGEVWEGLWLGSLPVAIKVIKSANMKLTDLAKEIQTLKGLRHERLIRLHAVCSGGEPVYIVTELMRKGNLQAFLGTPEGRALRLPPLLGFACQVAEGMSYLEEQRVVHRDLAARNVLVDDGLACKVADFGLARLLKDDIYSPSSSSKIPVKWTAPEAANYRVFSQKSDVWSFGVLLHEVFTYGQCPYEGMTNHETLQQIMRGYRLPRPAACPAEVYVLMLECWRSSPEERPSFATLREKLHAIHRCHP
Hepatocyte growth factor receptor (Homo sapiens), sequence (P08581 whole entry, the tested form may be a part): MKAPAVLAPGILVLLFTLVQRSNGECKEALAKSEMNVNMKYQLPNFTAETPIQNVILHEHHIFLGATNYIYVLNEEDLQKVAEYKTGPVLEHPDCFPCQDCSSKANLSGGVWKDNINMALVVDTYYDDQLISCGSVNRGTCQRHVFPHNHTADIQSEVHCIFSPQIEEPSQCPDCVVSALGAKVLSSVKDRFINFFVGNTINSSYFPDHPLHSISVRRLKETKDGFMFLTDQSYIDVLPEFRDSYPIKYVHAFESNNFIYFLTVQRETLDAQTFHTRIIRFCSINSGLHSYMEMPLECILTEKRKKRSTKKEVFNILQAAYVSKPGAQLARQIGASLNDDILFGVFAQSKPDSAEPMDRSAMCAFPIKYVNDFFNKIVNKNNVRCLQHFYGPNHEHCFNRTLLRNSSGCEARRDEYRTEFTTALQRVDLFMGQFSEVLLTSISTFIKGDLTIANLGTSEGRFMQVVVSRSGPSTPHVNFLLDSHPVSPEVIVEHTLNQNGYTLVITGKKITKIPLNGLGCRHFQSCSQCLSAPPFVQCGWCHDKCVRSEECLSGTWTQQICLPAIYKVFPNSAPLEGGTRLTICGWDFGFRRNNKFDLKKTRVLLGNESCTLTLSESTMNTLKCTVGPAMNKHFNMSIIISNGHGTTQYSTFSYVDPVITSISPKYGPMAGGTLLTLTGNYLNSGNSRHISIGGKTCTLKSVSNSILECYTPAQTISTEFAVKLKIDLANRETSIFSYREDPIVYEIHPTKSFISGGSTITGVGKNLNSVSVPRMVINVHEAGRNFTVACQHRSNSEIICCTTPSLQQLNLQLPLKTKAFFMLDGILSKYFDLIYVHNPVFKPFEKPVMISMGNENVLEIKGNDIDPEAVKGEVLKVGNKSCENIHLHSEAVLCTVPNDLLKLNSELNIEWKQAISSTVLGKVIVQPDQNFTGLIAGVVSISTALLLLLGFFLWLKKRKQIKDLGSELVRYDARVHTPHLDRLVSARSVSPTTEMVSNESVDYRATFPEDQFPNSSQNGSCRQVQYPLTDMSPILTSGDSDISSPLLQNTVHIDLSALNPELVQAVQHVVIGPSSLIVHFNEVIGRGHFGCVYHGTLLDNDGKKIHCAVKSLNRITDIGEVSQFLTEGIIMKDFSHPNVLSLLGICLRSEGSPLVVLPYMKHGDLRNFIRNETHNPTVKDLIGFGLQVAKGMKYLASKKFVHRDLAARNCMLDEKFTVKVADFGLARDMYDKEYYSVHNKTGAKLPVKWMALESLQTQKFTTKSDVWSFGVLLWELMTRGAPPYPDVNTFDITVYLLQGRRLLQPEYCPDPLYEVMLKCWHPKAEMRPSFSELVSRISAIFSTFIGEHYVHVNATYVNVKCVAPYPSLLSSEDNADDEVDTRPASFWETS
Proto-oncogene tyrosine-protein kinase receptor Ret (Homo sapiens), P07949 [V804L], sequence (P07949 whole entry V804L, the tested form may be a part): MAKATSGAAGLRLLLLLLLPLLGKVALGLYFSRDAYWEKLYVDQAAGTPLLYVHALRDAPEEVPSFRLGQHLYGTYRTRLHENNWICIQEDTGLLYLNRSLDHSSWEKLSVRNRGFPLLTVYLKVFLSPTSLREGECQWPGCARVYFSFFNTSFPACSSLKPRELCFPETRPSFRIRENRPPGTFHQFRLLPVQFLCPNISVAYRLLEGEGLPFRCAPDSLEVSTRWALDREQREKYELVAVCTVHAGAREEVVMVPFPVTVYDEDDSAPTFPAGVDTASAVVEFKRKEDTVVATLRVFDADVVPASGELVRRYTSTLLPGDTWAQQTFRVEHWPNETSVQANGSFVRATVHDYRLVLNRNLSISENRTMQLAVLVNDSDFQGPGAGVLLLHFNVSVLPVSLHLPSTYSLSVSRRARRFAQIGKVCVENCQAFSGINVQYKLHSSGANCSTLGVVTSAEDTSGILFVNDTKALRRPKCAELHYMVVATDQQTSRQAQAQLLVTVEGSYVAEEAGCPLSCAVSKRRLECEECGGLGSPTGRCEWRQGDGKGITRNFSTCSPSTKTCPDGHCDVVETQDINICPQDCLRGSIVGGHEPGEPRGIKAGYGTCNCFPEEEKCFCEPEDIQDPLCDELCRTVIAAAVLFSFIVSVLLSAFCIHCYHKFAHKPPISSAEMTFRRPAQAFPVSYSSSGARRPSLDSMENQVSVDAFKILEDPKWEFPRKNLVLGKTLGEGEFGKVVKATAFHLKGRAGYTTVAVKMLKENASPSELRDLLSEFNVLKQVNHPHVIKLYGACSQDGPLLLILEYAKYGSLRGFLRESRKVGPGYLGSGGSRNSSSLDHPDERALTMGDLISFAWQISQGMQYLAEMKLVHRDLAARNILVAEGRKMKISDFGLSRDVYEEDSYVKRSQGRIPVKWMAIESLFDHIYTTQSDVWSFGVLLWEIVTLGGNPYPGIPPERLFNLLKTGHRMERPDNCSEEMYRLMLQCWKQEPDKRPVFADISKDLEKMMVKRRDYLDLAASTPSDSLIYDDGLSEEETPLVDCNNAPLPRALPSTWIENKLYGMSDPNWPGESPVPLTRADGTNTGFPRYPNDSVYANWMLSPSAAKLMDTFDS

Structure (SMILES): C=CC(=O)Nc1cc(Nc2ncc(Cl)c(Nc3ccccc3S(=O)(=O)C(C)C)n2)c(OC)cc1N(C)CCN(C)C
- Activity [1]: 78%
- Activity [2]: 14%
- Activity [3]: 77%
- Activity [4]: 57%
- Activity [5]: 6.9%
- concentration at 2 h [6]: 4.64 µM
- Activity [7]: 74%
- Activity [8]: 6.5%
- Activity [9]: 75%
- Activity [10]: 80%
- Activity [11]: 21%
- Activity [12]: 82%
- Activity [13]: 2.4%
- Activity [14]: 96%
- Activity [15]: 3.1%
- Activity [16]: 64%
- Activity [17]: 96%
- Activity [18]: 1.9%
- Activity [19]: 37%
- Activity [20]: 14%
- Activity [21]: 92%
- Activity [22]: 66%
- Activity [23]: 30%
- Activity [24]: 82%
